Laboratory results: ChEMBL document CHEMBL1139491 (J Med Chem, 2005)

Columns and labels:
A549 [1] = assay: Tested for cytotoxicity towards A549 cell line (human lung carcinoma); Not active; assay type: functional, cell-based
MCF7 [2] = assay: Tested for cytotoxicity towards MCF-7 cell line (human breast cancer); Not active; assay type: functional, cell-based
T47D [3] = assay: Tested for cytotoxicity towards T47D cell line (human breast cancer); Not active; assay type: functional, cell-based
[4] = biological target: T1, Aryl hydrocarbon receptor (Oryctolagus cuniculus, UniProt O02747); assay: Binding affinity for aryl hydrocarbon receptor (AhR) of rabbit liver cytosol incubated with 0.2 nM [3H]-TCDD; Antagonist
T1 sequence (O02747 whole entry): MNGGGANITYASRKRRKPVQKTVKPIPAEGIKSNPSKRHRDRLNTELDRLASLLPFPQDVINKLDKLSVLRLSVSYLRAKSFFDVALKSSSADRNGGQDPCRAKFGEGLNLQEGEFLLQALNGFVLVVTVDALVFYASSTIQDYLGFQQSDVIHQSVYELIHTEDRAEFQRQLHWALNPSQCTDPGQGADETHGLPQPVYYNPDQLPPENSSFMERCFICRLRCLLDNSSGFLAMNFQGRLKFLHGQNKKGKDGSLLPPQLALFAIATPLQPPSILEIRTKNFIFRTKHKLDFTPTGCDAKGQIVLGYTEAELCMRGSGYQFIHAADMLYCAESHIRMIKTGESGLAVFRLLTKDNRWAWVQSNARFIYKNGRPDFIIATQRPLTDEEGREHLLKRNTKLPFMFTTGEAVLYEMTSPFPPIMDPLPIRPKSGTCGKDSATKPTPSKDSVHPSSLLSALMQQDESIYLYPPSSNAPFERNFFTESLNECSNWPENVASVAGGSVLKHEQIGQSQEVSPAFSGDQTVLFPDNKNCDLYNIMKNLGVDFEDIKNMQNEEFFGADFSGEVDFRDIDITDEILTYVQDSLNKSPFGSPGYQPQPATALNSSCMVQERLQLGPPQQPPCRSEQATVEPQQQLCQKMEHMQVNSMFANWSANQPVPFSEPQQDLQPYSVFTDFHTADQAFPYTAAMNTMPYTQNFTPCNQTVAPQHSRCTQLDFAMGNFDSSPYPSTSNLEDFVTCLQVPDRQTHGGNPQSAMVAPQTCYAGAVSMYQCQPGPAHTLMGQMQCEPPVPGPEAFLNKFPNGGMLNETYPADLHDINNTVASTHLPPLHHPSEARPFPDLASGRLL
How it was run: (§1)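 Rabbit liver cytosol incubated with 0.2 nM [3H]-TCDD plus unlabeled ligand at 12 concentrations spanning 0.1 nM to 1 µM. Competitive displacement measured, and IC50 obtained by iterative curve fitting.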

Estrogen receptor [5] = biological target: T2, Estrogen receptor (Homo sapiens, UniProt P03372); assay: Binding affinity for estrogen receptor (ER) alpha of MCF-7 cell cytosol incubated with 2 nM [3H]estradiol; assay type: cell-based
T2 sequence (P03372 whole entry): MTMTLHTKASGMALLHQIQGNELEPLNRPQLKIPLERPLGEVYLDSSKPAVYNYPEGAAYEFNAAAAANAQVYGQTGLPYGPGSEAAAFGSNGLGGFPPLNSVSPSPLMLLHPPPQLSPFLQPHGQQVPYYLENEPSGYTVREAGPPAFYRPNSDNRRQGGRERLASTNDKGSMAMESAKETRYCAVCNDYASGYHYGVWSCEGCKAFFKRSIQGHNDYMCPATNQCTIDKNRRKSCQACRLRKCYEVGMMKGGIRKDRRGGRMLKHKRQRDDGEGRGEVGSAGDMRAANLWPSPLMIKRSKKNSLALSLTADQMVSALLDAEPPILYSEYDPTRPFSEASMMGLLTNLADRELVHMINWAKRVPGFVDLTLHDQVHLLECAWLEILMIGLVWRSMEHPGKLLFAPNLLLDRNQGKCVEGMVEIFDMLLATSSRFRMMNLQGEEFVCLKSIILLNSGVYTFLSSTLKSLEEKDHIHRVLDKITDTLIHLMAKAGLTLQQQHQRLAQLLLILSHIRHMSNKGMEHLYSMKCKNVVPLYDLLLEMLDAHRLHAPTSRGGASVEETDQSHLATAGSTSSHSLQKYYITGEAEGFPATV
How it was run: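 Cytosol from MCF-7 cells, which express only the ERα isoform, incubated with 2 nM [3H]-estradiol and unlabeled ligand at eight concentrations from 10 nM to 10 µM. IC50 derived by iterative curve fitting, and Ki calculated using a Kd of 0.1 nM.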

T47D [6] = assay: Tested for cytotoxicity towards T47D cell line (human breast cancer); assay type: functional, cell-based
A549 [7] = assay: Tested for cytotoxicity towards A549 cell line (human lung carcinoma); assay type: functional, cell-based
MCF7 [8] = assay: Tested for cytotoxicity towards MCF-7 cell line (human breast cancer); assay type: functional, cell-based
Estrogen receptor [9] = biological target: T2, Estrogen receptor; assay: Binding affinity for estrogen receptor (ER) alpha of MCF-7 cell cytosol incubated with 2 nM [3H]estradiol; Agonist; assay type: cell-based
How it was run: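 ERα-only cytosol from MCF-7 cells, incubated with 2 nM [3H]-estradiol and eight concentrations (10 nM–10 µM) of unlabelled ligand. IC50 came from iterative curve fitting, and Ki was calculated using Kd 0.1 nM. Agonist status: stimulation of ERE-driven luciferase in MELN reporter cells after 8 h, with or without 1 nM 17β-estradiol; luciferase activity was the read-out.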

[10] = biological target: T1, Aryl hydrocarbon receptor; assay: Binding affinity for aryl hydrocarbon receptor (AhR) of rabbit liver cytosol incubated with 0.2 nM [3H]-TCDD; Agonist; how it was run: as §1

In the case of `COc1cccc(/C=C/c2cc(Cl)cc(Cl)c2)c1`, the Concentration (A549 [1]) is reported as > 10 µM, the Concentration (MCF7 [2]) is reported as > 10 µM and the Concentration (T47D [3]) is reported as > 10 µM. For the same molecule, the Ki [4] was 5.7 nM and the Ki (Estrogen receptor [5]) was > 100000 nM.
`COc1cc(/C=C\c2ccc(F)cc2)cc(OC)c1` was tested, and the Concentration (T47D [6]) was > 10 µM, the Concentration (A549 [7]) was > 10 µM and the Concentration (MCF7 [8]) was > 10 µM. The Ki [4] was 96 nM and the Ki (Estrogen receptor [5]) was > 100000 nM.
`Clc1ccc(/C=C\c2cc(Cl)cc(Cl)c2)cc1` was tested, and the Concentration (T47D [6]) was < 100 µM, the Concentration (A549 [7]) was < 100 µM and the Concentration (MCF7 [8]) was < 100 µM. The Ki [4] was 13 nM and the Ki (Estrogen receptor [5]) was > 100000 nM.
`Clc1ccc(/C=C/c2cc(Cl)cc(Cl)c2)cc1` was tested, and the Concentration (A549 [1]) was > 10 µM, the Concentration (MCF7 [2]) was > 10 µM and the Concentration (T47D [3]) was > 10 µM. For the same molecule, the Ki [4] was 1.2 nM and the Ki (Estrogen receptor [5]) was > 100000 nM.
For `FC(F)(F)c1ccc(/C=C/c2cc(C(F)(F)F)cc(C(F)(F)F)c2)cc1`, the Concentration (A549 [1]) was > 10 µM, the Concentration (MCF7 [2]) was > 10 µM and the Concentration (T47D [3]) was > 10 µM. The Ki [4] was 2.1 nM and the Ki (Estrogen receptor [5]) was > 100000 nM.
With `FC(F)(F)c1ccc(/C=C\c2cc(C(F)(F)F)cc(C(F)(F)F)c2)cc1` the Concentration (A549 [1]) was > 10 µM, the Concentration (MCF7 [2]) was > 10 µM and the Concentration (T47D [3]) was > 10 µM. The Ki [4] was 60 nM and the Ki (Estrogen receptor [5]) was > 100000 nM.
With `CCOc1ccc(/C=C/c2cc(OC)cc(OC)c2)cc1` the Concentration (T47D [6]) was < 0.1 µM, the Concentration (A549 [7]) was < 0.1 µM and the Concentration (MCF7 [8]) was < 0.1 µM. The Ki [4] was 5 nM and the Ki (Estrogen receptor [9]) was 381 nM.
For `FC(F)(F)c1ccc(/C=C/c2cc(Cl)cc(Cl)c2)cc1`, the Concentration (A549 [1]) was > 10 µM, the Concentration (MCF7 [2]) was > 10 µM and the Concentration (T47D [3]) was > 10 µM. For the same molecule, the Ki [10] was 0.2 nM and the Ki (Estrogen receptor [5]) was > 100000 nM.
With `FC(F)(F)c1cccc(/C=C/c2cc(Cl)cc(Cl)c2)c1` the Concentration (A549 [1]) was > 10 µM, the Concentration (MCF7 [2]) was > 10 µM and the Concentration (T47D [3]) was > 10 µM. For the same molecule, the Ki [4] was 6.8 nM and the Ki (Estrogen receptor [5]) was > 100000 nM.
`COc1ccc(/C=C/c2cc(Cl)cc(Cl)c2)cc1` was tested, and the Concentration (A549 [1]) was > 10 µM, the Concentration (MCF7 [2]) was > 10 µM and the Concentration (T47D [3]) was > 10 µM. For the same molecule, the Ki [4] was 1.4 nM and the Ki (Estrogen receptor [5]) was > 100000 nM.
`COc1ccc(/C=C\c2cc(OC)cc(OC)c2)cc1` [8Z-3,4',5-TRIMETHOXYSTILBENE] gave a Ki [4] of 75 nM and a Ki (Estrogen receptor [9]) of 132 nM.
For `COc1cccc(/C=C\c2cc(Cl)cc(Cl)c2)c1`, the Concentration (A549 [1]) was > 10 µM, the Concentration (MCF7 [2]) was > 10 µM and the Concentration (T47D [3]) was > 10 µM. The Ki [4] was 24 nM and the Ki (Estrogen receptor [5]) was > 100000 nM.
`COc1ccc(/C=C/c2cc(F)cc(F)c2)cc1` was tested, and the Concentration (A549 [1]) was > 10 µM, the Concentration (MCF7 [2]) was > 10 µM and the Concentration (T47D [3]) was > 10 µM. The Ki [4] was 9.2 nM and the Ki (Estrogen receptor [5]) was > 100000 nM.
With `Oc1ccc(/C=C/c2cc(O)cc(O)c2)cc1` [RESVERATROL] the Ki (Estrogen receptor [9]) was 785 nM.
`COc1ccc(/C=C\c2cc(Cl)cc(Cl)c2)cc1` was tested, and the Concentration (A549 [1]) was > 10 µM, the Concentration (MCF7 [2]) was > 10 µM and the Concentration (T47D [3]) was > 10 µM. For the same molecule, the Ki [4] was 12 nM and the Ki (Estrogen receptor [5]) was > 100000 nM.
For `CCCCOc1ccc(/C=C/c2cc(OC)cc(OC)c2)cc1`, the Concentration (T47D [6]) was > 10 µM, the Concentration (A549 [7]) was > 10 µM and the Concentration (MCF7 [8]) was > 10 µM. The Ki [4] was 20 nM and the Ki (Estrogen receptor [5]) was > 100000 nM.
`FC(F)(F)c1cccc(/C=C\c2cc(Cl)cc(Cl)c2)c1` was tested, and the Concentration (A549 [1]) was > 10 µM, the Concentration (MCF7 [2]) was > 10 µM and the Concentration (T47D [3]) was > 10 µM. For the same molecule, the Ki [4] was 19 nM and the Ki (Estrogen receptor [5]) was > 100000 nM.
In the case of `COc1ccc(/C=C\c2cc(F)cc(F)c2)cc1`, the Concentration (A549 [1]) is reported as > 10 µM, the Concentration (MCF7 [2]) is reported as > 10 µM and the Concentration (T47D [3]) is reported as > 10 µM. For the same molecule, the Ki [4] was 22 nM and the Ki (Estrogen receptor [5]) was > 100000 nM.
With `Fc1ccc(/C=C/c2cc(F)cc(F)c2)cc1` the Concentration (A549 [1]) was > 10 µM, the Concentration (MCF7 [2]) was > 10 µM and the Concentration (T47D [3]) was > 10 µM. For the same molecule, the Ki [4] was 3.8 nM and the Ki (Estrogen receptor [5]) was > 100000 nM.
For `COc1ccc(/C=C/c2cc(OC)cc(OC)c2)cc1` [TRISMETHOXYRESVERATROL], the Concentration (T47D [6]) was < 100 µM, the Concentration (A549 [7]) was < 100 µM and the Concentration (MCF7 [8]) was < 100 µM. For the same molecule, the Ki [4] was 7.7 nM and the Ki (Estrogen receptor [9]) was 261 nM.
`FC(F)(F)c1ccc(/C=C\c2cc(Cl)cc(Cl)c2)cc1` was tested, and the Concentration (A549 [1]) was > 10 µM, the Concentration (MCF7 [2]) was > 10 µM and the Concentration (T47D [3]) was > 10 µM. The Ki [4] was 14 nM and the Ki (Estrogen receptor [5]) was > 100000 nM.
For `Fc1ccc(/C=C\c2cc(F)cc(F)c2)cc1`, the Concentration (A549 [1]) was > 10 µM, the Concentration (MCF7 [2]) was > 10 µM and the Concentration (T47D [3]) was > 10 µM. The Ki [4] was 63 nM and the Ki (Estrogen receptor [5]) was > 100000 nM.
With `COc1cc(/C=C/c2ccc(F)cc2)cc(OC)c1` the Concentration (T47D [6]) was > 10 µM, the Concentration (A549 [7]) was > 10 µM and the Concentration (MCF7 [8]) was > 10 µM. The Ki [4] was 3.1 nM and the Ki (Estrogen receptor [5]) was > 100000 nM.
`CCCCOc1ccc(/C=C\c2cc(OC)cc(OC)c2)cc1` was tested, and the Ki [4] was 43 nM and the Ki (Estrogen receptor [5]) was > 100000 nM.
In the case of `CCOc1ccc(/C=C\c2cc(OC)cc(OC)c2)cc1`, the Concentration (T47D [6]) is reported as < 0.1 µM, the Concentration (A549 [7]) is reported as < 0.1 µM and the Concentration (MCF7 [8]) is reported as < 0.1 µM. It also gave a Ki [4] of 65 nM and a Ki (Estrogen receptor [9]) of 136 nM.
